ChEMBL document CHEMBL1147559, “Synthesis and antitumor evaluation of benzoylphenylurea analogs” (Bioorg Med Chem Lett, 2004)

Experiments:
Assay type in all cases: functional, cell-based
[1] = tested on: HEp-2; experiment: Cytotoxicity of compound against growth of human Hep2 cell line
Outline: (§1)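 MTT dye-conversion assay. Cells kept in monolayer at 37 °C in humidified 5% CO2, trypsinized, seeded at 5 × 10³ cells/well and grown 24 h. Then treated 96 h with exponentially increasing drug concentrations in 10% FBS; compound stocks in DMSO. MTT (5 mg/mL in PBS) added for 3 h at 37 °C. Medium replaced with DMSO and OD read at 570 nm.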

[2] = tested on: BXPC-3; experiment: Inhibitory concentration of compound against growth of human BxPC3 cell line; Resistant; outline: as §1
[3] = tested on: HEp-2; experiment: Inhibitory concentration of compound against growth of human Hep2 cell line; Resistant; outline: as §1
[4] = tested on: SNU-308; experiment: Inhibitory concentration of compound against growth of human SNU-308 cell line; Resistant; outline: as §1
[5] = tested on: HuCCT-1; experiment: Inhibitory concentration of compound against growth of human HuCCT-1 cell line; Resistant; outline: as §1
[6] = tested on: HN006 cell line; experiment: Inhibitory concentration of compound against growth of human HN006 cell line; Resistant; outline: as §1
[7] = tested on: A-431; experiment: Inhibitory concentration of compound against growth of human A431 cell line; Resistant; outline: as §1
[8] = tested on: MIA PaCa-2; experiment: Inhibitory concentration of compound against growth of human MIA PaCa cell line; Resistant; outline: as §1
[9] = tested on: PANC-1; experiment: Inhibitory concentration of compound against growth of human Panc-1 cell line; Resistant; outline: as §1
[10] = tested on: HEp-2; experiment: Inhibitory concentration of compound against growth of human Hep2 cell line; outline: as §1
[11] = tested on: MIA PaCa-2; experiment: Inhibitory concentration of compound against growth of human Mia-Paca cell line; outline: as §1
[12] = tested on: BXPC-3; experiment: Inhibitory concentration of compound against growth of human BxPC3 cell line; outline: as §1

Cc1cc(NC(=O)N(C)C(=O)c2ccccc2NC(=O)N(C)C(=O)c2ccccc2N)ccc1Oc1ncc(Br)cn1
IC50 [1]: 5 µM

CNc1ccccc1C(=O)N(C)C(=O)Nc1ccc(Oc2ncc(Br)cn2)c(C)c1
Activity [2]: Resistant
Activity [3]: Resistant
Activity [4]: Resistant
Activity [5]: Resistant
Activity [6]: Resistant
Activity [7]: Resistant
Activity [8]: Resistant
Activity [9]: Resistant

Cc1cc(NC(=O)N(C)C(=O)c2ccccc2N)ccc1Oc1ncc(Br)cn1
IC50 [1]: 5 µM

CNc1ccccc1C(=O)NC(=O)Nc1ccc(Oc2ncc(Br)cn2)c(C)c1
IC50 [10]: 1000 nM
IC50 [11]: 1000 nM
IC50 [12]: 1000 nM
